Starred links: 1 amine or outer side, 2 acyl side, 3 side chain; linkers in the order of their positions; H or OH if unused. Positions of bridges follow the written chain, without caps; N, C: chain ends. Non-standard residues stand in square brackets, D forms with d. Residues, ends and D or L forms follow the SMILES beside them. *: point of attachment. Cys(CH2CO)(S-oxide,Ss) = O=C([C@H](C[S@+]([O-])CC(=O)[*:3])N[*:1])[*:2]; X1 = O=C(O)CCc1cc(C[C@H](N[*:1])C(=O)[*:2])ccc1O; Tyr(3-NH2) = Nc1cc(C[C@H](N)C(=O)O)ccc1O; X2 = C[C@](CCCC(=O)O)(N[*:1])C(=O)[*:2]; Gla = N[C@@H](CC(C(=O)O)C(=O)O)C(=O)O; Fmoc = O=C(OCC1c2ccccc2-c2ccccc21)*; αMehGlu = C[C@](N)(CCCC(=O)O)C(=O)O; αMeE = C[C@](N)(CCC(=O)O)C(=O)O; Aad = N[C@@H](CCCC(=O)O)C(=O)O; αMeD = C[C@](N)(CC(=O)O)C(=O)O; Ac6c = NC1(C(=O)O)CCCCC1; Ava = NCCCCC(=O)O
How the values were obtained:
[1] = target: Growth factor receptor-bound protein 2 (Homo sapiens, UniProt P62993); experiment: Binding affinity to recombinant Grb2 SH2 domain by surface plasmon resonance analysis
Summary of the method: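 Competition SPR: inhibitor mixed with recombinant Grb2 SH2 protein, with equilibrium binding measured to immobilized biotinyl-DDPS-pY-VNVQ (SHC pTyr317 phosphopeptide) on a streptavidin SA chip. Run in pH 7.4 PBS with 0.01% P-20 surfactant. IC50 is the concentration giving half-maximal competition, as the mean of at least two independent experiments with standard deviation.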

MDA-MB-453 = experiment: Antiproliferative activity against human MDA-MB-453 cells expressing erbB-2 after 4 days by WST-8 assay; type: functional, cell-based; settings: MDA-MB-453, 96 h
Summary of the method: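 MDA-MB-453 cells (erbB-2 overexpressing) seeded at (3-4) × 10^3 cells/well with a range of inhibitor concentrations, incubated 4 days. WST-8 added to 10% final, 2-3 h at 37 °C, absorbance read at 450 nm. IC50 is the concentration giving 50% growth inhibition, taken against untreated DMSO-control absorbance.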

Chain of Growth factor receptor-bound protein 2 (P62993 whole entry, the tested form may be a part): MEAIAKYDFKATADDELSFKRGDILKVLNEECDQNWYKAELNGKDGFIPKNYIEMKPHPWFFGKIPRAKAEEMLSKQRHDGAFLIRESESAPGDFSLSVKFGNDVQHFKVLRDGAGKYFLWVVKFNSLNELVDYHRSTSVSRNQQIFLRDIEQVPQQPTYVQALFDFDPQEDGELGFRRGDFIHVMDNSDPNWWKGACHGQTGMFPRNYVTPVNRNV

Which IC50 [1] does the source give for `CC(C)C[C@@H]1NC(=O)[C@H](CCCC(=O)O)NC(=O)C[S@@+]([O-])C[C@@H](C(N)=O)NC(=O)CCCCNC(=O)[C@H](CC(N)=O)NC(=O)[C@](C)(CC(=O)O)NC(=O)[C@H](Cc2ccc(O)cc2)NC1=O` ([Aad]LY[αMeD]N[Ava][Cys(CH2CO)(S-oxide,Ss)]-NH2; lactam N-7) here?
The IC50 was 30.5 µM.

`CC(C)C[C@@H]1NC(=O)[C@H](CCCC(=O)O)NC(=O)CSC[C@@H](C(N)=O)NC(=O)CCCCNC(=O)[C@H](CC(N)=O)NC(=O)[C@@](C)(CCC(=O)O)NC(=O)[C@H](Cc2ccc(O)cc2)NC1=O` was tested. Which IC50 [1] did it give?
The IC50 was 60.5 µM.

`CC(C)C[C@@H]1NC(=O)[C@H](CCCC(=O)O)NC(=O)CSC[C@@H](C(N)=O)NC(=O)CCCCNC(=O)[C@H](CC(N)=O)NC(=O)[C@](C)(CCC(=O)O)NC(=O)[C@H](Cc2ccc(O)cc2)NC1=O` was tested. Which IC50 [1] did it give?
Its IC50 is 70 µM.

How did the IC50 [1] turn out when `CC(C)C[C@@H]1NC(=O)[C@H](CCCC(=O)O)NC(=O)C[S@@+]([O-])C[C@@H](C(N)=O)NC(=O)CCCCNC(=O)[C@H](CC(N)=O)NC(=O)C2(CCCCC2)NC(=O)[C@H](Cc2ccc(O)cc2)NC1=O` ([Aad]LY[Ac6c]N[Ava][Cys(CH2CO)(S-oxide,Ss)]-NH2; lactam N-7) was run?
Its IC50 is 77 µM.

With `CC(C)C[C@H](NC(=O)[C@H](CCCC(=O)O)NC(=O)OCC1c2ccccc2-c2ccccc21)C(=O)N[C@@H](Cc1ccc(O)c(N)c1)C(=O)NC1(C(=O)N[C@@H](CC(N)=O)C(N)=O)CCCCC1` (Fmoc-[Aad]L[Tyr(3-NH2)][Ac6c]N-NH2) as the molecule, how does the IC50 [1] read?
The IC50 was 5.8 µM.

Which IC50 [1] does the source give for `C[C@@](CCC(=O)O)(NC(=O)[C@@H](N)Cc1ccc(O)c(CCO)c1)C(=O)N[C@@H](CC(N)=O)C(N)=O` here?
The IC50 was 290 µM.

For `CC(C)C[C@H](NC(=O)[C@@H](N)CC(C(=O)O)C(=O)O)C(=O)N[C@@H](Cc1ccc(O)c(N)c1)C(=O)N[C@@](C)(CCC(=O)O)C(=O)N[C@@H](CC(N)=O)C(N)=O` (H-[Gla]L[Tyr(3-NH2)][αMeE]N-NH2), which IC50 [1] is on record?
The IC50 was 19 µM.

How did the IC50 [1] turn out when `CC(C)C[C@@H]1NC(=O)[C@H](CCCC(=O)O)NC(=O)C[S@@+]([O-])C[C@@H](C(N)=O)NC(=O)CCCCNC(=O)[C@H](CC(N)=O)NC(=O)[C@](C)(CCC(=O)O)NC(=O)[C@H](Cc2ccc(O)c(N)c2)NC1=O` ([Aad]L[Tyr(3-NH2)][αMeE]N[Ava][Cys(CH2CO)(S-oxide,Ss)]-NH2; lactam N-7) was run?
Its IC50 is 8.1 µM.

How did the IC50 [1] turn out when `CC(C)C[C@@H]1NC(=O)[C@H](CC(C(=O)O)C(=O)O)NC(=O)CSC[C@@H](C(N)=O)NC(=O)CCCCNC(=O)[C@H](CC(N)=O)NC(=O)[C@](C)(CCCC(=O)O)NC(=O)[C@H](Cc2ccc(O)c(N)c2)NC1=O` ({CH2CO}-[Gla]L[Tyr(3-NH2)][αMehGlu]N[Ava]C-NH2; thioether N-7) was run?
The IC50 was 9.5 µM.

Which results are given for `CC(C)C[C@H](NC(=O)[C@H](CC(C(=O)O)C(=O)O)NC(=O)OCC1c2ccccc2-c2ccccc21)C(=O)N[C@@H](Cc1ccc(O)c(N)c1)C(=O)N[C@@](C)(CCC(=O)O)C(=O)N[C@@H](CC(N)=O)C(N)=O` (Fmoc-[Gla]L[Tyr(3-NH2)][αMeE]N-NH2)?
IC50 (MDA-MB-453): 55 µM; IC50 [1]: 4.4 µM

Which IC50 [1] does the source give for `CC(C)C[C@@H]1NC(=O)[C@H](CCCC(=O)O)NC(=O)C[S@@+]([O-])C[C@@H](C(N)=O)NC(=O)CCCCNC(=O)[C@H](CC(N)=O)NC(=O)[C@@](C)(CCC(=O)O)NC(=O)[C@H](Cc2ccc(O)cc2)NC1=O` here?
Its IC50 is 30.5 µM.

Which results are given for `CC(C)C[C@@H]1NC(=O)[C@H](CC(C(=O)O)C(=O)O)NC(=O)C[S@@+]([O-])C[C@@H](C(N)=O)NC(=O)CCCCNC(=O)[C@H](CC(N)=O)NC(=O)[C@](C)(CCCC(=O)O)NC(=O)[C@H](Cc2ccc(O)c(N)c2)NC1=O` ([Gla]L[Tyr(3-NH2)][αMehGlu]N[Ava][Cys(CH2CO)(S-oxide,Ss)]-NH2; lactam N-7)?
IC50 (MDA-MB-453): 12 µM; IC50 [1]: 1.15 µM

Which IC50 [1] does the source give for `CC(C)C[C@@H]1NC(=O)[C@H](CCCC(=O)O)NC(=O)CSC[C@@H](C(N)=O)NC(=O)CCCCNC(=O)[C@H](CC(N)=O)NC(=O)[C@](C)(CCCC(=O)O)NC(=O)[C@H](Cc2ccc(O)cc2)NC1=O` ({CH2CO}-[Aad]LY[αMehGlu]N[Ava]C-NH2; thioether N-7) here?
The IC50 was 60.7 µM.

Which IC50 [1] does the source give for `CC(C)C[C@@H]1NC(=O)[C@H](CCCC(=O)O)NC(=O)C[S@@+]([O-])C[C@@H](C(N)=O)NC(=O)CCCCNC(=O)[C@H](CC(N)=O)NC(=O)[C@](C)(CCC(=O)O)NC(=O)[C@H](Cc2ccc(O)cc2)NC1=O` here?
The IC50 was 18 µM.

With `CC(C)C[C@@H]1NC(=O)[C@H](CCCC(=O)O)NC(=O)CSC[C@@H](C(N)=O)NC(=O)CCCCNC(=O)[C@H](CC(N)=O)NC(=O)[C@](C)(CCC(=O)O)NC(=O)[C@H](Cc2ccc(O)c(N)c2)NC1=O` ({CH2CO}-[Aad]L[Tyr(3-NH2)][αMeE]N[Ava]C-NH2; thioether N-7) as the molecule, how does the IC50 [1] read?
Its IC50 is 17 µM.

With `CC(C)C[C@H](NC(=O)[C@](C)(CCCC(=O)O)NC(=O)OCC1c2ccccc2-c2ccccc21)C(=O)N[C@@H](Cc1ccc(O)c(N)c1)C(=O)NC1(C(=O)N[C@@H](CC(N)=O)C(N)=O)CCCCC1` (Fmoc-[αMehGlu]L[Tyr(3-NH2)][Ac6c]N-NH2) as the molecule, how does the IC50 (MDA-MB-453) read?
The IC50 was 29 µM.

And the IC50 [1]?
Its IC50 is 3.9 µM.

With `C[C@@](CCC(=O)O)(NC(=O)[C@H](Cc1ccc(O)c(CCC(=O)O)c1)NC(=O)OCC1c2ccccc2-c2ccccc21)C(=O)N[C@@H](CC(N)=O)C(N)=O` as the molecule, how does the IC50 [1] read?
Its IC50 is 168 µM.

How did the IC50 [1] turn out when `CC(C)C[C@@H]1NC(=O)[C@H](CCCC(=O)O)NC(=O)CSC[C@@H](C(N)=O)NC(=O)CCCCNC(=O)[C@H](CC(N)=O)NC(=O)[C@](C)(CC(=O)O)NC(=O)[C@H](Cc2ccc(O)cc2)NC1=O` ({CH2CO}-[Aad]LY[αMeD]N[Ava]C-NH2; thioether N-7) was run?
Its IC50 is 108 µM.

With `CC(C)C[C@@H]1NC(=O)[C@H](CCCC(=O)O)NC(=O)C[S@@+]([O-])C[C@@H](C(N)=O)NC(=O)CCCCNC(=O)[C@H](CC(N)=O)NC(=O)[C@](C)(CCCC(=O)O)NC(=O)[C@H](Cc2ccc(O)cc2)NC1=O` ([Aad]LY[αMehGlu]N[Ava][Cys(CH2CO)(S-oxide,Ss)]-NH2; lactam N-7) as the molecule, how does the IC50 [1] read?
The IC50 was 17 µM.

`CC(C)C[C@H](NC(=O)[C@](C)(CCCC(=O)O)NC(=O)OCC1c2ccccc2-c2ccccc21)C(=O)N[C@@H](Cc1ccc(O)cc1)C(=O)NC1(C(=O)N[C@@H](CC(N)=O)C(N)=O)CCCCC1` (Fmoc-[αMehGlu]LY[Ac6c]N-NH2) was tested. Which IC50 [1] did it give?
Its IC50 is 118 µM.

With `CC(C)C[C@H](NC(=O)[C@H](CC(C(=O)O)C(=O)O)NC(=O)OCC1c2ccccc2-c2ccccc21)C(=O)N[C@@H](Cc1ccc(O)c(N)c1)C(=O)NC1(C(=O)N[C@@H](CC(N)=O)C(N)=O)CCCCC1` (Fmoc-[Gla]L[Tyr(3-NH2)][Ac6c]N-NH2) as the molecule, how does the IC50 (MDA-MB-453) read?
The IC50 was 52 µM.

And the IC50 [1]?
Its IC50 is 2.5 µM.

With `CC(C)C[C@H](NC(=O)[C@H](CCCC(=O)O)NC(=O)OCC1c2ccccc2-c2ccccc21)C(=O)N[C@@H](Cc1ccc(O)c(CCC(=O)O)c1)C(=O)N[C@@](C)(CCC(=O)O)C(=O)N[C@@H](CC(N)=O)C(N)=O` (Fmoc-[Aad]L[X1][αMeE]N-NH2) as the molecule, how does the IC50 (MDA-MB-453) read?
The IC50 was 14 µM.

And the IC50 [1]?
Its IC50 is 5.6 µM.

With `CC(C)C[C@H](NC(=O)[C@@](C)(CCCC(=O)O)NC(=O)OCC1c2ccccc2-c2ccccc21)C(=O)N[C@@H](Cc1ccc(O)cc1)C(=O)NC1(C(=O)N[C@@H](CC(N)=O)C(N)=O)CCCCC1` (Fmoc-[X2]LY[Ac6c]N-NH2) as the molecule, how does the IC50 [1] read?
Its IC50 is > 1000 µM.

`CC(C)C[C@H](NC(=O)[C@@](C)(CCCC(=O)O)NC(=O)OCC1c2ccccc2-c2ccccc21)C(=O)N[C@@H](Cc1ccc(O)c(N)c1)C(=O)NC1(C(=O)N[C@@H](CC(N)=O)C(N)=O)CCCCC1` (Fmoc-[X2]L[Tyr(3-NH2)][Ac6c]N-NH2) was tested. Which IC50 [1] did it give?
Its IC50 is 700 µM.
